Laboratory results from ChEMBL document CHEMBL1123403, “Pyrazolo[4,5-c]quinolines. 2. Synthesis and specific inhibition of benzodiazepine receptor binding” (J Med Chem, 1986).

Tests used:
[1] = biological target: GABA-A receptor; anion channel (Bos taurus) (UniProt P10063+P08220+P20237+P08219+P10064+P22300); assay: Inhibition of specific [3H]flunitrazepam binding to Benzodiazepine receptor in bovine brain membranes at 34 uM; assay type: cell membranes
[2] = biological target: GABA-A receptor; anion channel; assay: Inhibitory concentration against [3H]flunitrazepam binding to Benzodiazepine receptor in bovine brain membranes; assay type: cell membranes
How it was run: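 Membranes were made by homogenizing in ice-cold 0.32 M sucrose with protease inhibitors, spinning at 48000g, and osmotically shocking in 50 mM Tris-HCl. Membranes (0.4-0.5 mg protein, Lowry) were incubated with 1.0 nM [3H]flunitrazepam in 50 mM Tris-HCl at 0 °C for 90 min, then filtered and counted by scintillation. Nonspecific binding was defined with 10 μM diazepam. IC50 came from log-probit analysis of 4-6 concentrations, each in triplicate.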

inhibition [1] [%]	IC50 [2] [µM]	Compound
21		Cc1cccc(-n2nc(C)c3c(Cl)nc4ccccc4c32)c1
44		Cc1cccc(-n2nc(C)c3c(N4CCN(C)CC4)nc4ccccc4c32)c1
49		Cc1nn(-c2cccc(Cl)c2)c2c1c(N1CCN(C)CC1)nc1ccccc12
85	3.4	Cc1nn(-c2ccccc2)c2c1c(=O)n(C)c1ccccc21
63		Cc1ccc(-n2nc(C)c3c(=O)n(C)c4ccccc4c32)cc1
21		Cc1nn(-c2cccc(Cl)c2)c2c1c(Cl)nc1ccccc12
96	1	Cc1nn(-c2cccc(Cl)c2)c2c1c(=O)n(C)c1ccccc21
65		Cc1ccc(-n2nc(C)c3c(O)nc4ccccc4c32)cc1
7		Cc1cccc(-n2nc(C)c3c(N4CCOCC4)nc4ccccc4c32)c1
8		Cc1nn(-c2ccccc2)c2c1c(N1CCOCC1)nc1ccccc12
41		Cc1nn(-c2ccccc2)c2c1c(N1CCN(C)CC1)nc1ccccc12
97	9	Cc1cccc(-n2nc(C)c3c(O)nc4ccccc4c32)c1
94	4.4	Cc1nn(-c2cccc(Cl)c2)c2c1c(O)nc1ccccc12
70	22	Cc1nn(-c2ccc(Cl)cc2)c2c1c(O)nc1ccccc12
78	2.7	Cc1nn(-c2ccc(Cl)cc2)c2c1c(=O)n(C)c1ccccc21
47		Cc1[nH]nc2c1c(=O)[nH]c1ccccc12
23		Cc1nn(-c2ccc(Cl)cc2)c2c1c(N1CCN(C)CC1)nc1ccccc12
62		Cc1nn(-c2ccccc2)c2c1c(O)nc1ccccc12
24		Cc1nn(-c2cccc(Cl)c2)c2c1c(N1CCOCC1)nc1ccccc12
18		COc1nc2ccccc2c2c1c(C)nn2-c1cccc(Cl)c1
95	0.26	Cc1cccc(-n2nc(C)c3c(=O)n(C)c4ccccc4c32)c1
